Test results as given in ChEMBL document CHEMBL3407394, “Synthesis and in vitro anticancer activity evaluation of novel bioreversible phosphate inositol derivatives” (Eur J Med Chem, 2015).

Legend:
[1] = test system: A549; assay: Cytotoxicity against human A549 cells assessed as growth inhibition at 10 ug/ml after 72 hrs by MTT assay; assay type: functional; details: A549, 72 h, read-out: GI
Method in brief: (§1)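 Single-concentration screen in A549, HeLa or MDA-MB-231 cells cultured in DMEM, 10% FBS, 1% penicillin/streptomycin. About 1000 cells/well were preincubated 12 h, and compound diluted in DMEM to the final well concentration (0.5% DMSO) for 72 h at 37 °C, 5% CO2. Readout was MTT 4 h, DMSO-solubilized formazan, OD570, with inhibition relative to DMSO vehicle. Cisplatin in 1% NaCl (pH 7) served as positive control.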

[2] = test system: HeLa; assay: Cytotoxicity against human HeLa cells assessed as growth inhibition at 10 ug/ml after 72 hrs by MTT assay; assay type: functional; details: read-out: GI; method in brief: as §1
[3] = test system: MDA-MB-231; assay: Cytotoxicity against human MDA-MB-231 cells assessed as growth inhibition at 10 ug/ml after 72 hrs by MTT assay; assay type: functional; details: MDA-MB-231, 72 h, read-out: GI; method in brief: as §1
[4] = Cytotoxicity against human MCF10A cells assessed as growth inhibition at 10 ug/ml after 72 hrs by MTT assay; assay type: cell-based, MCF-10A; details: read-out: GI
Method in brief: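 MCF10A cells in DMEM/F12 plus 5% horse serum, about 1000 per well, were incubated 12 h, then treated at one final well concentration diluted in DMEM (0.5% DMSO) for 72 h, 37 °C, 5% CO2. Viability was by MTT: 4 h in fresh medium, formazan dissolved in DMSO, absorbance at 570 nm, normalized to vehicle controls. Cisplatin in 1% NaCl, pH 7, was the positive control.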

[5] = test system: A549; assay: Cytotoxicity against human A549 cells assessed as growth inhibition after 72 hrs by MTT assay; assay type: functional, cell-based; details: A549, 72 h
Method in brief: (§2)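 A549, HeLa and MDA-MB-231 cells were grown in DMEM with 10% FBS and 1% penicillin/streptomycin. About 1000 cells/well were seeded and left 12 h, then exposed to a dilution series in DMSO (final 0.5% DMSO) for 72 h at 37 °C, 5% CO2. MTT in fresh medium was added for 4 h, formazan dissolved in DMSO, and OD570 read. Viability was normalized to vehicle, and IC50 taken by linear regression of concentration-response curves.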

[6] = test system: HeLa; assay: Cytotoxicity against human HeLa cells assessed as growth inhibition after 72 hrs by MTT assay; assay type: functional, cell-based; method in brief: as §2
[7] = test system: MDA-MB-231; assay: Cytotoxicity against human MDA-MB-231 cells assessed as growth inhibition after 72 hrs by MTT assay; assay type: functional, cell-based; details: MDA-MB-231, 72 h; method in brief: as §2
[8] = Cytotoxicity against human MCF10A cells assessed as growth inhibition after 72 hrs by MTT assay; assay type: cell-based; details: MCF-10A
Method in brief: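 MCF10A non-cancerous cells were maintained in DMEM/F12 with 5% horse serum. About 1000 cells/well were seeded and attached for 12 h, then dosed over a dilution series (DMSO vehicle, final 0.5%) for 72 h at 37 °C, 5% CO2. MTT in fresh medium ran 4 h, formazan was dissolved in DMSO and OD570 measured. Viability was relative to vehicle-treated cells, and IC50 came from linear regression of concentration-response curves.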

Row | Compound | inhibition of growth at 10 µg/mL [1] [%] | inhibition of growth at 10 µg/mL [2] [%] | inhibition of growth at 10 µg/mL [3] [%] | inhibition at 72 h, 10 ug/ml [4] [%] | IC50 [5] [nM] | IC50 [6] [nM] | IC50 [7] [nM] | IC50 [8] [nM]
1 | CC(=O)Oc1ccc(COP(=O)(OCc2ccc(OC(C)=O)cc2)OC2C3OC4OC(C3OCc3ccccc3)C(OCc3ccccc3)C2O4)cc1 (centres undefined) | 88.9 | 100 | 95.8 | 20.1 | 6750 | 1260 | 2770 | 45400
2 | CC(=O)Oc1ccc(COP(=O)(OCc2ccc(OC(C)=O)cc2)OC2C3OC4OC(C3OCc3ccccc3)C(O[Si](C)(C)C(C)(C)C)C2O4)cc1 (centres undefined) | 100 | 100 | 84.3 | 100 | 9510 | 1350 | 2350 | 38100
3 | CC(=O)Oc1ccc(COP(=O)(OCc2ccc(OC(C)=O)cc2)OC2C(OCc3ccccc3)C3OCOC(C3OCc3ccccc3)C2OCc2ccccc2)cc1 (centres undefined) | 75.4 | 98.1 | 12.4 | 48.9 | 8150 | 1520 | 1580 | 18900
4 | CC(=O)Oc1ccc(COP(=O)(OCc2ccc(OC(C)=O)cc2)OC2C(OCc3ccccc3)C3OC(C)OC(C3OCc3ccccc3)C2OCc2ccccc2)cc1 (centres undefined) | 96.6 | 100 | 9.5 | 98.1 | 11400 | 2790 | 2850 | 8190
5 | CC(=O)Oc1ccc(COP(=O)(OCc2ccc(OC(C)=O)cc2)O[C@H]2[C@@H]3OC(C)(C)O[C@H]3[C@H](OP(=O)(OCc3ccc(OC(C)=O)cc3)OCc3ccc(OC(C)=O)cc3)[C@H]3OC(C)(C)O[C@H]32)cc1 | 90.1 | 100 | 91.8 | -10.7 | 2340 | 620 | 830 | 25100
6 | CC(=O)Oc1ccc(COP(=O)(OCc2ccc(OC(C)=O)cc2)OC2C3OC4OC(C3OCc3ccccc3)C(OP(=O)(OCc3ccc(OC(C)=O)cc3)OCc3ccc(OC(C)=O)cc3)C2O4)cc1 (centres undefined) | 98.5 | 100 | 99.7 | 38.8 | 1370 | 760 | 1530 | > 50000
7 | CC(=O)Oc1ccc(COP(=O)(OCc2ccc(OC(C)=O)cc2)OC2C3OCOC(C3OCc3ccccc3)C(OCc3ccccc3)C2OP(=O)(OCc2ccc(OC(C)=O)cc2)OCc2ccc(OC(C)=O)cc2)cc1 (centres undefined) | 92.1 | 100 | 86.8 | 90.4 | 2010 | 620 | 430 | 850
8 | CC(=O)Oc1ccc(COP(=O)(OCc2ccc(OC(C)=O)cc2)OC2C3OCOC2C(OCc2ccccc2)C(OP(=O)(OCc2ccc(OC(C)=O)cc2)OCc2ccc(OC(C)=O)cc2)C3OCc2ccccc2)cc1 (centres undefined) | 43.7 | 100 | 99.4 | 48 | 5550 | 950 | 2370 | 23200
9 | CC(=O)Oc1ccc(COP(=O)(OCc2ccc(OC(C)=O)cc2)O[C@@H]2[C@@H](OCc3ccccc3)[C@H](OP(=O)(OCc3ccc(OC(C)=O)cc3)OCc3ccc(OC(C)=O)cc3)[C@H](OCc3ccccc3)[C@H](OCc3ccccc3)[C@H]2OCc2ccccc2)cc1 | 27.1 | 27.2 | 88.4 | 10.5 | 26700 | 12200 | 28600 | > 40000
10 | CC(=O)Oc1ccc(COP(=O)(OCc2ccc(OC(C)=O)cc2)OC2C3OC4OC2C(OP(=O)(OCc2ccc(OC(C)=O)cc2)OCc2ccc(OC(C)=O)cc2)C(O4)C3OP(=O)(OCc2ccc(OC(C)=O)cc2)OCc2ccc(OC(C)=O)cc2)cc1 (centres undefined) | 85.8 | 94.2 | 92.4 | -2.9 | 7090 | 1410 | 1890 | > 20000
11 | CC(=O)Oc1ccc(COP(=O)(OCc2ccc(OC(C)=O)cc2)OC2C3OCOC2C(OP(=O)(OCc2ccc(OC(C)=O)cc2)OCc2ccc(OC(C)=O)cc2)C(OP(=O)(OCc2ccc(OC(C)=O)cc2)OCc2ccc(OC(C)=O)cc2)C3OCc2ccccc2)cc1 (centres undefined) | 94 | 94.3 | 94.4 | 2.5 | 4270 | 1080 | 1680 | > 20000
12 | C#CCO[C@@H]1[C@@H](OCc2ccccc2)[C@H](OP(=O)(OCc2ccc(OC(C)=O)cc2)OCc2ccc(OC(C)=O)cc2)[C@H](OP(=O)(OCc2ccc(OC(C)=O)cc2)OCc2ccc(OC(C)=O)cc2)[C@H](OP(=O)(OCc2ccc(OC(C)=O)cc2)OCc2ccc(OC(C)=O)cc2)[C@H]1OCc1ccccc1 | 2.5 | 100 | 88.1 | 15.4 | > 30000 | 19000 | > 30000 | > 30000
13 | CC(=O)Oc1ccc(COP(=O)(OCc2ccc(OC(C)=O)cc2)O[C@@H]2[C@@H](OP(=O)(OCc3ccc(OC(C)=O)cc3)OCc3ccc(OC(C)=O)cc3)[C@H](OCc3ccccc3)[C@@H](OCc3ccccc3)[C@H](OCc3ccccc3)[C@@H]2OP(=O)(OCc2ccc(OC(C)=O)cc2)OCc2ccc(OC(C)=O)cc2)cc1 | 34.9 | 68.5 | 52.8 | 55.3 | 3170 | > 20000 | 3280 | > 20000
